Laboratory results from ChEMBL document CHEMBL4680257, “Discovery of novel NF-кB inhibitor based on scaffold hopping: 1,4,5,6,7,8-hexahydropyrido[4,3-d]pyrimidine” (Eur J Med Chem, 2020).
Calls of active or inactive are those of the source. The rule behind the calls is not given here.

Legend:
[1] = Cytotoxicity against human HHL-5 cells assessed as reduction in cell viability incubated for 24 hrs by MTT assay; assay type: cell-based; conditions: HHL-5, 24 h
Outline: (§1)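 Cells kept at 37 °C in 5% CO₂. HepG2 grown in DMEM with 10% serum; HHL-5, LO2 and SMMC-7721 in 1640 medium with 10% serum. Seeded, grown 24 h, then exposed 24 h to 10, 5, 2.5, 1.25, 0.625 and 0.3125 µg/mL. MTT (5 mg/mL) added for 4 h at 37 °C; formazan dissolved in DMSO, OD read at 570 nm. IC50 averaged from three replicates.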

[2] = tested on: L02; test: Cytotoxicity against human L02 cells assessed as reduction in cell viability incubated for 24 hrs by MTT assay; assay type: cell-based; conditions: L02, 24 h; outline: as §1
[3] = tested on: RAW264.7; test: Cytotoxicity against mouse RAW264.7 cells assessed as reduction in cell viability at 5 uM incubated for 24 hrs by MTT assay; assay type: cell-based; conditions: raw264.7, 24 h
[4] = tested on: RAW264.7; test: Antiinflammatory activity against mouse RAW264.7 cells assessed as LPS-induced TNF-alpha at 5 uM pretreated for 2 hrs followed by LPS stimulation and measured after 22 hrs by ELISA (reference value: 0 %); assay type: functional; conditions: time 24 hrs
[5] = tested on: RAW264.7; test: Antiinflammatory activity against mouse RAW264.7 cells assessed as LPS-induced IL-6 at 5 uM pretreated for 2 hrs followed by LPS stimulation and measured after 22 hrs by ELISA relative to control (reference value: 0 %); assay type: functional; conditions: time 24 hrs
[6] = tested on: HepG2; test: Induction of apoptosis in human HepG2 cells assessed as early apoptotic cells at 1 uM incubated for 24 hrs by annexin V-FITC and PI staining based flow cytometry analysis (reference value: 0.2 %); assay type: functional
Outline: (§2)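 Cells seeded at 2×10^5 per well and treated 24 h with 1.0, 2.0 or 4.0 µM, or DMSO. Harvested, washed twice in cold PBS, resuspended at 1×10^5 cells/mL in buffer. Stained with Annexin V-FITC plus propidium iodide for 15 min at room temperature in the dark, then analysed by flow cytometry.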

[7] = tested on: HepG2; test: Induction of apoptosis in human HepG2 cells assessed as late apoptotic cells at 1 uM incubated for 24 hrs by annexin V-FITC and PI staining based flow cytometry analysis (reference value: 4.8 %); assay type: functional; outline: as §2
[8] = tested on: HepG2; test: Induction of apoptosis in human HepG2 cells assessed as necrotic cells at 1 uM incubated for 24 hrs by annexin V-FITC and PI staining based flow cytometry analysis (reference value: 0.8 %); assay type: functional; outline: as §2
[9] = tested on: HepG2; test: Induction of apoptosis in human HepG2 cells assessed as viable cells at 4 uM incubated for 24 hrs by annexin V-FITC and PI staining based flow cytometry analysis (reference value: 94.2 %); assay type: functional; conditions: read-out: Activity; outline: as §2
[10] = tested on: HepG2; test: Induction of apoptosis in human HepG2 cells assessed as necrotic cells at 4 uM incubated for 24 hrs by annexin V-FITC and PI staining based flow cytometry analysis (reference value: 0.8 %); assay type: functional; outline: as §2
[11] = tested on: SMMC-7721; test: Induction of apoptosis in human SMMC-7721 cells assessed as viable cells at 1 uM incubated for 24 hrs by annexin V-FITC and PI staining based flow cytometry analysis (reference value: 93.3 %); assay type: functional; conditions: read-out: Activity; outline: as §2
[12] = tested on: SMMC-7721; test: Induction of apoptosis in human SMMC-7721 cells assessed as early apoptotic cells at 1 uM incubated for 24 hrs by annexin V-FITC and PI staining based flow cytometry analysis (reference value: 0.3 %); assay type: functional; outline: as §2
[13] = tested on: SMMC-7721; test: Induction of apoptosis in human SMMC-7721 cells assessed as late apoptotic cells at 1 uM incubated for 24 hrs by annexin V-FITC and PI staining based flow cytometry analysis (reference value: 5.4 %); assay type: functional; outline: as §2
[14] = tested on: SMMC-7721; test: Induction of apoptosis in human SMMC-7721 cells assessed as necrotic cells at 1 uM incubated for 24 hrs by annexin V-FITC and PI staining based flow cytometry analysis (reference value: 1 %); assay type: functional; outline: as §2
[15] = tested on: SMMC-7721; test: Induction of apoptosis in human SMMC-7721 cells assessed as viable cells at 4 uM incubated for 24 hrs by annexin V-FITC and PI staining based flow cytometry analysis (reference value: 93.3 %); assay type: functional; conditions: read-out: Activity; outline: as §2
[16] = tested on: SMMC-7721; test: Induction of apoptosis in human SMMC-7721 cells assessed as early apoptotic cells at 4 uM incubated for 24 hrs by annexin V-FITC and PI staining based flow cytometry analysis (reference value: 0.3 %); assay type: functional; outline: as §2
[17] = tested on: SMMC-7721; test: Induction of apoptosis in human SMMC-7721 cells assessed as late apoptotic cells at 4 uM incubated for 24 hrs by annexin V-FITC and PI staining based flow cytometry analysis (reference value: 5.4 %); assay type: functional; outline: as §2
[18] = tested on: HepG2; test: Induction of apoptosis in human HepG2 cells incubated for 24 hrs by annexin V-FITC and PI staining based flow cytometry analysis; assay type: functional, cell-based; conditions: dose 1-4 µM; outline: as §2
[19] = tested on: SMMC-7721; test: Induction of apoptosis in human SMMC-7721 cells incubated for 24 hrs by annexin V-FITC and PI staining based flow cytometry analysis; assay type: functional, cell-based; conditions: dose 1-4 µM; outline: as §2
[20] = tested on: HepG2; test: Induction of apoptosis in human HepG2 cells assessed as increase in Bax expression incubated for 24 hrs by Western blot analysis; assay type: functional, cell-based; conditions: dose 1-4 µM
Outline: (§3)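 HepG2 exposed to 1.0, 2.0 or 4.0 µM for 24 h. Lysates separated by electrophoresis and blotted onto nitrocellulose. Probed overnight at 4 °C with anti-Bcl-2, anti-BAX or anti-cleaved caspase-3, then 2 h at room temperature with anti-mouse/rabbit IgG. ECL detection, GAPDH as loading control; quantified from more than three separate experiments.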

[21] = tested on: HepG2; test: Induction of apoptosis in human HepG2 cells assessed as increase in Caspase-3 expression incubated for 24 hrs by Western blot analysis; assay type: functional, cell-based; conditions: dose 1-4 µM; outline: as §3
[22] = tested on: HepG2; test: Induction of apoptosis in human HepG2 cells assessed as decrease in Bcl-2 expression incubated for 24 hrs by Western blot analysis; assay type: functional, cell-based; conditions: dose 1-4 µM; outline: as §3
[23] = tested on: RAW264.7; test: Inhibition of NF-kappaB in mouse RAW264.7 cells assessed as reduction in LPS-induced p65 phosphorylation incubated for 1 hr followed by LPS stimulation and measured after 30 mins by Western blot analysis; assay type: cell-based; conditions: dose 1-4 µM
Outline: (§4)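 RAW264.7 incubated 1 h with compound (1.0, 2.0, 4.0 µM), then LPS 1.0 µg/mL for 30 min before extraction. Lysates blotted to nitrocellulose and probed overnight at 4 °C for total and phospho forms of p65, IκBα, Akt, ERK1/2, JNK and p38; secondary antibody 2 h at room temperature. ECL detection, normalized to GAPDH, mean ± SD of triplicate tests.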

[24] = tested on: RAW264.7; test: Inhibition of NF-kappaB in mouse RAW264.7 cells assessed as reduction in LPS-induced ERK phosphorylation at 1 to 4 uM incubated for 1 hr followed by LPS stimulation and measured after 30 mins by Western blot analysis; assay type: cell-based; conditions: dose 1-4 µM; outline: as §4
[25] = tested on: RAW264.7; test: Inhibition of NF-kappaB in mouse RAW264.7 cells assessed as reduction in LPS-induced JNK phosphorylation at 1 to 4 uM incubated for 1 hr followed by LPS stimulation and measured after 30 mins by Western blot analysis; assay type: cell-based; conditions: dose 1-4 µM; outline: as §4
[26] = tested on: RAW264.7; test: Inhibition of NF-kappaB in mouse RAW264.7 cells assessed as reduction in LPS-induced p65 nuclear translocation at 4 uM pretreated with LPS for 15 mins followed by compound addition and measured after 2 hrs by DAPI staining based fluorescence microscopy; conditions: time 135.0 min

With `Cl.NC1=NC(c2cccc(F)c2)C2=C(N1)/C(=C/c1cccc(F)c1)CN(S(=O)(=O)c1ccc(C(F)(F)F)cc1)C2` (stereo unspecified) the IC50 [1] was 28.8 µM, the IC50 [2] was 35.2 µM and the Activity [3] was “Non-Toxic”. For the same molecule, the inhibition at 5 µM [4] was 88.5%, the inhibition at 5 µM [5] was 86.8% and the Activity [6] was 53.4%. The Activity [7] was 10.5%, the Activity [8] was 0.8% and the viability at 4 µM [9] was 30.6%. The Activity [10] was 1.2%, the viability at 1 µM [11] was 80.8% and the Activity [12] was 3.2%. For the same molecule, the Activity [13] was 15.1%, the Activity [14] was 0.7% and the viability at 4 µM [15] was 66.5%. For the same molecule, the Activity [16] was 11.4%, the Activity [17] was 9.2% and the Activity [18] was “Dose-dependent effect”. The Activity [19] was “Dose-dependent effect”, the Activity [20] was “Dose-dependent effect” and the Activity [21] was “Dose-dependent effect”. For the same molecule, the Activity [22] was “Dose-dependent effect”, the inhibition [23] was “Dose-dependent effect” and the inhibition [24] was “Active”. For the same molecule, the inhibition [25] was “Active” and the inhibition [26] was “Active”.
